We go through 15 compounds from ChEMBL document CHEMBL4699546, “Synthesis and structure-activity relationships for tetrahydroisoquinoline-based inhibitors of Mycobacterium tuberculosis” (Bioorg Med Chem, 2020).

The test system of data set [1] is ATP synthase (human vs Mycobacterium smegmatis). Put plainly: Selectivity index, ratio of IC50 for human ATPsynthase to IC50 for Mycobacterium smegmatis ATPsynthase. Type of data set: toxicity. Particulars: read-out: Ratio IC50.
The nature of data set [2]: Inhibition of Mycobacterium smegmatis ATPsynthase. On the set-up: species or system Mycolicibacterium smegmatis.
Data set [3] can be described thus: Inhibition of human ATPsynthase.
The nature of data set [4]: Metabolic stability in mouse liver microsomes assessed as intrinsic clearance. It counts as ADME, Microsome.
Data set [5] is described as follows: Metabolic stability in human liver microsomes assessed as intrinsic clearance. It counts as ADME, Microsome.
The test system of another data set is Vero. Put plainly: Cytotoxicity against African green monkey Vero cells assessed as reduction in cell viability incubated for 72 hrs by MTS-PMS assay. Type of data set: cell-based. Particulars: Chlorocebus sabaeus. The gist of the method:
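Mammalian cytotoxicity measured in Vero (green monkey kidney epithelial) cells; value reported as IC50 in µg/mL.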

The subject of data set [6] is Mycobacterium tuberculosis. Put plainly: Antimycobacterial activity against Mycobacterium tuberculosis H37Rv ATCC 27294 assessed as reduction in bacterial growth incubated for 10 days in under anaerobic condition by luminometric assay. As to conditions: H37Rv ATCC 27294, 240 h, time 10 day. Type of data set: functional. The method, boiled down: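 Growth inhibition of M.tb H37Rv under non-replicating conditions (LORA), reported as minimum inhibitory concentration in µg/mL; tested at the Institute for Tuberculosis Research, University of Illinois at Chicago.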

In data set [7] the test system is Mycobacterium tuberculosis. Put plainly: Antimycobacterial activity against Mycobacterium tuberculosis H37Rv ATCC 27294 assessed as reduction in bacterial growth incubated for 4 days under aerobic condition by alamar blue based fluorescence assay. It counts as functional. As to conditions: H37Rv ATCC 27294, 96 h, time 4 day. The method, boiled down: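 Replicating aerobic culture of M.tb H37Rv, MABA read-out; value is the minimum inhibitory concentration in µg/mL; assay run at the Institute for Tuberculosis Research, University of Illinois at Chicago.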

The structures appear in SMILES notation. In brackets after ≈: the same amount, converted by molar mass.

`CN1CCN(c2cccc3c2CN(C(=O)Nc2ccc(-c4ccc(OC(F)(F)F)cc4)cn2)CC3)CC1`: the selectivity ratio in data set [1] was greater than 80. The figures for the IC50 in data set [2] and in data set [3] were 6.2 µg/mL (≈ 12.1 µM) and greater than 500 µg/mL, respectively.

Consider `Cc1cc(Cl)ccc1-c1ccc(NC(=O)N2CCc3c(F)ccc(N4CCN(C)CC4)c3C2)nc1`, for which the CLH was 3.9 mL/h/kg in data set [4] and 3 mL/h/kg in data set [5]. Also, the IC50 in data set [2] amounted to 1.8 µg/mL (≈ 3.64 µM); in data set [3], 17 µg/mL (≈ 34.4 µM).

Turning to `Cc1cc(Cl)ccc1-c1ccc(N2CCc3c(C)ccc(N4CCN(C)CC4)c3C2)nc1`, the CLH in data set [4] was found to be 2.1 mL/h/kg; in data set [5], 1.32 mL/h/kg. For the same compound, the results for the IC50 (in the data set with Vero; in data set [2]; in data set [3]) were 22 µg/mL (≈ 49.2 µM), 5.5 µg/mL (≈ 12.3 µM) and 23 µg/mL (≈ 51.5 µM), respectively. Besides, the MIC90 in data set [6] is 2.4 µg/mL (≈ 5.37 µM); in data set [7], 1.9 µg/mL (≈ 4.25 µM).

As to `COc1ccc(N2CCN(C)CC2)c2c1CCN(Cc1ccc(-c3ccc(Cl)cc3C)cn1)C2`, the concentration for half-maximal inhibition (IC50) in the data set on Vero came out at 12 µg/mL (≈ 25.2 µM). In addition, the MIC90 was determined as 6.1 µg/mL (≈ 12.8 µM) in data set [6] and 1.8 µg/mL (≈ 3.77 µM) in data set [7].

In the case of `COc1nc2ccc(Br)cc2cc1[C@@H](c1ccccc1)[C@@](O)(CCN(C)C)c1cccc2ccccc12` [BEDAQUILINE], the half-inhibitory concentration (IC50) in data set [3] is greater than 1000 µg/mL.

On to `Cc1ccc(N2CCN(C)CC2)c2c1CCN(c1ccc(-c3ccc(C(C)(C)C)cc3)cn1)C2`, for which the CLH in data set [4] came to 3.36 mL/h/kg; in data set [5] it was 2.46 mL/h/kg. For the same compound, the concentration for half-maximal inhibition (IC50) with Vero turned out to be 18 µg/mL (≈ 39.6 µM). The MIC90 was 3.4 µg/mL (≈ 7.48 µM) in data set [6] and 1.4 µg/mL (≈ 3.08 µM) in data set [7].

On to `Cc1ccc(N2CCN(C)CC2)c2c1CCN(C(=O)Nc1ccc(-c3cc(C(F)(F)F)cc(C(F)(F)F)c3)cn1)C2`, for which the IC50 turned out to be 14 µg/mL (≈ 24.2 µM) in data set [2] and 13 µg/mL (≈ 22.5 µM) in data set [3].

Turning to `CN1CCN(c2cccc3c2CN(Cc2ccc(-c4ccc(Cl)cc4)cn2)CC3)CC1`, the values for the CLH in data set [4] and in data set [5] were 14.3 mL/h/kg and 7.26 mL/h/kg, respectively. In addition, the selectivity ratio in data set [1] is greater than 70. Moreover, the values for the IC50 in data set [2] and in data set [3] were 7.2 µg/mL (≈ 16.6 µM) and greater than 500 µg/mL, respectively.

In the case of `COc1ccc(N2CCN(C)CC2)c2c1CCN(c1ccc(-c3cc(C(F)(F)F)cc(C(F)(F)F)c3)cn1)C2`, the IC50 in the data set with Vero is 19 µg/mL (≈ 34.5 µM). Further, the values for the MIC90 in data set [6] and in data set [7] were 12 µg/mL (≈ 21.8 µM) and 7.9 µg/mL (≈ 14.3 µM), respectively.

In the case of `COc1ccc(N2CCN(C)CC2)c2c1CCN(C(=O)Nc1ccc(-c3ccc(Cl)cc3C)cn1)C2`, the IC50 in data set [2] is 6.3 µg/mL (≈ 12.4 µM); in data set [3], 20 µg/mL (≈ 39.5 µM).

Take `Cc1cc(Cl)ccc1-c1ccc(CN2CCc3c(C)ccc(N4CCN(C)CC4)c3C2)nc1`: the CLH in data set [4] was 14.3 mL/h/kg; in data set [5], 5.52 mL/h/kg. In addition, in the data set with Vero, the IC50 worked out at 14 µg/mL (≈ 30.4 µM). The values for the MIC90 in data set [6] and in data set [7] were 5.2 µg/mL (≈ 11.3 µM) and 0.79 µg/mL (≈ 1.71 µM), respectively.

For `Cc1ccc(N2CCN(C)CC2)c2c1CCN(C(=O)N1CCC(Oc3ccc(OC(F)(F)F)cc3)CC1)C2`, the CLH in data set [4] came out at 2.4 mL/h/kg; in data set [5], 2.88 mL/h/kg.

Regarding `COc1ccc(N2CCN(C)CC2)c2c1CCN(C(=O)Nc1ccc(-c3ccc(Cl)cc3Cl)cn1)C2`, the CLH was 35 mL/h/kg in data set [4] and 2.88 mL/h/kg in data set [5]. In addition, the results for the IC50 in data set [2] and in data set [3] were 3 µg/mL (≈ 5.7 µM) and 27 µg/mL (≈ 51.3 µM), respectively.

On to `CCc1ccc(N2CCN(C)CC2)c2c1CCN(C(=O)Nc1ccc(-c3ccc(C(F)(F)F)cc3)cn1)C2`, for which the results for the CLH in data set [4] and in data set [5] were 48.6 mL/h/kg and 6.42 mL/h/kg, respectively. Moreover, the IC50 was determined as 2.2 µg/mL (≈ 4.2 µM) in data set [2] and 7.2 µg/mL (≈ 13.8 µM) in data set [3].

Regarding `Cc1ccc(N2CCN(C)CC2)c2c1CCN(C(=O)N1CCC(Oc3ccccc3C(F)(F)F)CC1)C2`, the IC50 in data set [2] was determined as 6.2 µg/mL (≈ 12 µM); in data set [3], 48 µg/mL (≈ 92.9 µM).
